Measurements reported in paper PMC6207383 (International Journal of Nanomedicine, 2018).

How the values were obtained:
HepG2 cells [1] = test: Colony formation assay; format: cell-based, human; details: DOX and ELC 0.01 µM, 24 hours treatment, 8–10 days growth
Summary of the method: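 HepG2 cells were maintained in DMEM with 10% FBS and penicillin/streptomycin at 37°C, 5% CO2. They were seeded at 1×10^5 cells/well, left overnight, then exposed 24 h to free or nanoparticle test compounds (each drug at 0.01 µM final). Cells were trypsinized, reseeded at 800 cells/well and grown 8–10 days at 37°C. Colonies were stained with 1% crystal violet for 20 min at room temperature and counted by microscope.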

HepG2 cells [2] = test: Tumor sphere formation assay; format: cell-based, human; details: DOX and ELC 0.15 µM, 7 days
Summary of the method: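 Trypsinized HepG2 cells were seeded at 500 cells/well in ultra-low-attachment wells in DMEM/F12 with 1× B27, 1× ITS, 20 ng/mL EGF and 20 ng/mL bFGF, then left overnight. Cells were exposed to free or nanoparticle test compounds (each drug at 0.15 µM final). After 7 days, tumor spheres were counted by microscope.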

HepG2-TS = test: CCK-8 cytotoxicity assay in HepG2 tumor spheres; format: cell-based, human
Summary of the method: (§1)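 Cells seeded at 5×10^3/well and left overnight at 37°C to attach. They were then exposed for 48 h to graded concentrations of each agent alone or combined at fixed molar ratios (4:1, 2:1, 1:1, 1:2, 1:4). CCK-8 was added for about 2 h and A450 read. Viability = (AE–AB)/(AC–AB)×100%, using untreated and blank wells. HepG2 were grown in DMEM/10% FBS. Spheres were grown in DMEM-F12 with B27, ITS, 20 ng/mL EGF and bFGF, dissociated with Accutase and passed through a 100-µm sieve.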

HepG2 cells [3] = test: CCK-8 cytotoxicity assay in HepG2 cells; format: cell-based; details: Homo sapiens, HepG2, 48 h
Summary of the method: as §1

[4] = Tissue distribution study in vivo; parameters: species or system BALB/c nude mice; details: iv 10 µg DiR per mouse, 2–24 hours
Summary of the method: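 Male BALB/c nude mice (4–6 weeks, about 20 g) bore subcutaneous right-back tumours from 2×10^6 HepG2 cells. At about 300 mm3 they were randomised to saline, free DiR or DiR-loaded nanoparticles, given as a single tail-vein injection. Imaging was under isoflurane at 745/820 nm excitation/emission, at 2, 4, 6, 8, 12 and 24 h. At 24 h, excised organs and tumours were imaged and quantified as total radiant efficiency.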

For `COc1cccc2c1C(=O)c1c(O)c3c(c(O)c1C2=O)C[C@@](O)(C(=O)CO)C[C@@H]3O[C@H]1C[C@H](N)[C@H](O)[C@H](C)O1` [DOX, doxorubicin], the “number of colonies formed” value (HepG2 cells [1]) was “reduced the formation of colonies compared with the control”, the tumor sphere formation (HepG2 cells [2]) was “decreased tumor sphere formation compared with that in the control” and the IC50 (HepG2-TS; HepG2-TS, 48 hours, CCK-8) was 0.477 ± 0.0514 µM.

For `COc1cc2c(cc1OC)CN(CCc1ccc(NC(=O)c3cccc4c(=O)c5cccc(OC)c5[nH]c34)cc1)CC2` [ELC, elacridar], the “number of colonies formed” value (HepG2 cells [1]) was “reduced the formation of colonies compared with the control”, the tumor sphere formation (HepG2 cells [2]) was “decreased tumor sphere formation compared with that in the control” and the IC50 (HepG2 cells [3]) was 9.27 ± 2.61 µM. For the same molecule, the IC50 (HepG2-TS; Homo sapiens, HepG2, 48 h) was 13.7 ± 4.27 µM.

In the case of `CCCCCCCCCCCCCCCCCCN1/C(=C/C=C/C=C/C=C/C2=[N+](CCCCCCCCCCCCCCCCCC)c3ccccc3C2(C)C)C(C)(C)c2ccccc21.[I-]` [free DiR], the “DiR signals in real-time in vivo images” value [4] is reported as “No obvious DiR signals”.
